As usually defined, the IC50 is the point on the concentration scale where inhibition reaches its midpoint.

Active and inactive are the calls of the source. The calls are words filed in the database; no cut-off is given here.

In data set [1] the test system is HMEC. Description: Antiproliferative activity against human HMEC cells at 1 to 5 uM by MTT assay. Format: cell-based. In outline:
(§1)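 Cancer lines seeded 5000/well and nonmalignant PrEC/MEC 8000/well in 10% FBS, 24 h before treatment. Compound exposure 24 h in 5% FBS medium, 0.1% final DMSO. MTT (0.25 mg/mL) for 1 h at 37°C, dye solubilized in DMSO, absorbance read at 570 nm. Mean ± SD, n = 6.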

Data set [2] has as its system PC-3. In words: Induction of apoptosis in human PC3 cells assessed as late apoptotic cells at 3 uM by annexin V/PI staining (reference value: 9.8%). The format is functional.
In data set [3] the target is T1, 3-phosphoinositide-dependent protein kinase 1 (Homo sapiens) (UniProt O15530).
T1 sequence (whole entry): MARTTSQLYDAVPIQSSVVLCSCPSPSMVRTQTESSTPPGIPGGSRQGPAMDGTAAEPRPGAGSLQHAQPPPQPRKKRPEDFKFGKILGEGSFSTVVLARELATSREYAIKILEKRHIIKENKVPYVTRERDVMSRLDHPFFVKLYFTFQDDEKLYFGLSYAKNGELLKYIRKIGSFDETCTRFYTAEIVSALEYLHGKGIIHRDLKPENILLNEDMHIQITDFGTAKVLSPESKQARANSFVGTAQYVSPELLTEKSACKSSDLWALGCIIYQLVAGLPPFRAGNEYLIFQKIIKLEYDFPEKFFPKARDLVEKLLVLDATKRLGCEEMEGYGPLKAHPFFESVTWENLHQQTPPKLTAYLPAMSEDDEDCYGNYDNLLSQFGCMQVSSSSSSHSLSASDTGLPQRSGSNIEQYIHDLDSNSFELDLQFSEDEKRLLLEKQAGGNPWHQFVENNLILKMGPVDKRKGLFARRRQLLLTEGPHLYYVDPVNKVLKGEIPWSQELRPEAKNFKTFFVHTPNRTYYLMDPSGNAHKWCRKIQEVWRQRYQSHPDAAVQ
Description: Inhibition of PDK2 in human MDA-MB-231 cells assessed as Akt Thr-308 dephosphorylation by Western blot analysis. Format: functional, cell-based. In outline:
(§2)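 Cells exposed 24 h in 5% FBS medium, final DMSO 0.1%; lysed in 1% SDS/10 mM EDTA/50 mM Tris pH 8.1, equal protein on SDS-PAGE, nitrocellulose, primary antibody 1:1000 at 4°C for 2 h, HRP secondary 1:5000, ECL detection; blots representative of three independent experiments.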

For data set [4], the target named is T2, Scaffold protein ILK (Homo sapiens) (UniProt Q13418).
T2 sequence (whole entry): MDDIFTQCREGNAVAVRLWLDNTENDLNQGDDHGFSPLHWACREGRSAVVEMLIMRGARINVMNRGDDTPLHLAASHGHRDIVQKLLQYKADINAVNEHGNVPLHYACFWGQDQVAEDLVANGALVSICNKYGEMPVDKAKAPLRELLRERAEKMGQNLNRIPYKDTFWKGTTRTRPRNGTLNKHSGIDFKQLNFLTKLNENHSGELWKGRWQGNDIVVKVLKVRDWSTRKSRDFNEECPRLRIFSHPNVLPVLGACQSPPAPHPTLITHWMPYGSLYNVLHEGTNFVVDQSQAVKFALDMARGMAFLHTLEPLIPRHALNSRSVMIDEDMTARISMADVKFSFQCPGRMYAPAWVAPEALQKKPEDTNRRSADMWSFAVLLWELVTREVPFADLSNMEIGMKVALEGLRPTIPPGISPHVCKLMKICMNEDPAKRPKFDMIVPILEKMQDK
In words: Inhibition of ILK in human PC3 cells assessed as decrease in GSK3-beta phosphorylation by Western blot analysis. Format: cell-based. Conditions: PC-3. In outline: (§3)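 PC-3 and MDA-MB-231 cells exposed 24 h in 5% FBS medium across a concentration series. Phospho-GSK3β (Ser9) and phospho-MLC (Thr18/Ser19) detected by immunoblot: SDS lysis, primary 1:1000 at 4°C for 2 h, HRP secondary, ECL. Representative of three experiments.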
In general terms: In western blotting, separated proteins are transferred to a membrane and probed.

The test system of data set [5] is SK-BR-3. In words: Reduction in HER2 concentration in human SKBR3 cells after 24 hrs by Western blot analysis. Format: functional, cell-based. Summed up: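 PC-3 versus stable PC-3/CA-ILK, or SKBR3 versus transient SKBR3/CA-ILK (electroporation, used 48 h after), treated 24 h in 5% FBS medium; immunoblotting with ECL; representative of three experiments.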
The test system of data set [6] is MDA-MB-231. In words: Antiproliferative activity against human MDA-MB-231 cells assessed as suppression of cell viability by MTT assay. Format: functional, cell-based. In outline:
as §1

Data set [7] concerns SK-BR-3. In words: Reduction in YB-1 mRNA expression in human SKBR3 cells after 24 hrs by RT-PCR analysis. Format: functional, cell-based. In outline:
(§4)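 PC-3, PC-3/CA-ILK, SKBR3 and SKBR3/CA-ILK cells treated 24 h in 5% FBS medium; total RNA from 1 × 10^6 cells by Trizol, 1 μg reverse-transcribed, then PCR with gene-specific primers and β-actin reference.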

The target in data set [8] is Ribosomal protein S6 kinase beta-1 (Homo sapiens) (UniProt P23443). In words: Inhibition of p70S6K in human PC3 cells assessed as decrease in phosphorylated p70S6K by Western blot analysis. The format is cell-based. Conditions: PC-3. In outline:
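PC-3 cells (parental, or stable GFP-CA-ILK clones selected with G418 250 μg/mL and GFP sorting) exposed 24 h in 5% FBS medium; SDS lysis, immunoblot at 1:1000 primary, ECL; representative of three experiments.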

Data set [9] deals with Tyrosine-protein kinase ABL1 (Homo sapiens) (UniProt P00519). In words: Inhibition of Abl kinase at 5 uM assessed as remaining activity. In outline: (§5)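 Panel of 20 recombinant kinases, profiled by a commercial vendor.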
Data set [10] has as its target Cyclin-dependent kinase 1/cyclin B1 (Homo sapiens) (UniProt P06493+P14635). Description: Inhibition of CDK1/cyclin B at 5 uM assessed as remaining activity. Format: protein-complex assay. In outline: as §5
For data set [11], the target named is Rapamycin-insensitive companion of mTOR (Homo sapiens) (UniProt Q6R327). Description: Inhibition of mTORC2 in human PC3 cells assessed as SGK1 phosphorylation by Western blot analysis. Format: cell-based. To be noted: PC-3. In outline: as §2
Data set [12] relates to PC-3. Description: Induction of autophagy in human PC3 cells assessed as LC3-II conversion by Western blot analysis. The format is functional, cell-based. In outline: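 PC-3 cells treated 24 h in 5% FBS medium. Lysed in 1% SDS/10 mM EDTA/50 mM Tris pH 8.1, equal protein on SDS-PAGE, primary antibody 1:1000 at 4°C for 2 h, HRP secondary, ECL detection. Read-outs PARP cleavage and LC3-II conversion; blots representative of three experiments.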

The target of data set [13] is Rapamycin-insensitive companion of mTOR (Homo sapiens) (UniProt Q6R327). In words: Inhibition of mTORC2 in human PC3 cells assessed as PKCalpha phosphorylation by Western blot analysis. To be noted: PC-3. Format: cell-based. In outline:
as §2

Data set [14] concerns the target Ribosomal protein S6 kinase alpha-1 (Homo sapiens) (UniProt Q15418). Description: Inhibition of Rsk1 at 5 uM assessed as remaining activity.
In data set [15] the test system is SK-BR-3. In words: Reduction in HER2 mRNA expression in human SKBR3 cells after 24 hrs by RT-PCR analysis. Format: functional, cell-based. In outline:
as §4

For data set [16], the target named is Tyrosine-protein kinase JAK3 (Homo sapiens) (UniProt P52333). Description: Inhibition of Jak3 at 5 uM assessed as remaining activity. In outline:
as §5

Data set [17] concerns the target T2, Scaffold protein ILK (Homo sapiens). In words: Inhibition of ILK in human MDA-MB-231 cells assessed as decrease in GSK3-beta phosphorylation by Western blot analysis. The format is cell-based. Summed up:
as §3

Sequence of Rapamycin-insensitive companion of mTOR (Homo sapiens) (Q6R327 whole entry): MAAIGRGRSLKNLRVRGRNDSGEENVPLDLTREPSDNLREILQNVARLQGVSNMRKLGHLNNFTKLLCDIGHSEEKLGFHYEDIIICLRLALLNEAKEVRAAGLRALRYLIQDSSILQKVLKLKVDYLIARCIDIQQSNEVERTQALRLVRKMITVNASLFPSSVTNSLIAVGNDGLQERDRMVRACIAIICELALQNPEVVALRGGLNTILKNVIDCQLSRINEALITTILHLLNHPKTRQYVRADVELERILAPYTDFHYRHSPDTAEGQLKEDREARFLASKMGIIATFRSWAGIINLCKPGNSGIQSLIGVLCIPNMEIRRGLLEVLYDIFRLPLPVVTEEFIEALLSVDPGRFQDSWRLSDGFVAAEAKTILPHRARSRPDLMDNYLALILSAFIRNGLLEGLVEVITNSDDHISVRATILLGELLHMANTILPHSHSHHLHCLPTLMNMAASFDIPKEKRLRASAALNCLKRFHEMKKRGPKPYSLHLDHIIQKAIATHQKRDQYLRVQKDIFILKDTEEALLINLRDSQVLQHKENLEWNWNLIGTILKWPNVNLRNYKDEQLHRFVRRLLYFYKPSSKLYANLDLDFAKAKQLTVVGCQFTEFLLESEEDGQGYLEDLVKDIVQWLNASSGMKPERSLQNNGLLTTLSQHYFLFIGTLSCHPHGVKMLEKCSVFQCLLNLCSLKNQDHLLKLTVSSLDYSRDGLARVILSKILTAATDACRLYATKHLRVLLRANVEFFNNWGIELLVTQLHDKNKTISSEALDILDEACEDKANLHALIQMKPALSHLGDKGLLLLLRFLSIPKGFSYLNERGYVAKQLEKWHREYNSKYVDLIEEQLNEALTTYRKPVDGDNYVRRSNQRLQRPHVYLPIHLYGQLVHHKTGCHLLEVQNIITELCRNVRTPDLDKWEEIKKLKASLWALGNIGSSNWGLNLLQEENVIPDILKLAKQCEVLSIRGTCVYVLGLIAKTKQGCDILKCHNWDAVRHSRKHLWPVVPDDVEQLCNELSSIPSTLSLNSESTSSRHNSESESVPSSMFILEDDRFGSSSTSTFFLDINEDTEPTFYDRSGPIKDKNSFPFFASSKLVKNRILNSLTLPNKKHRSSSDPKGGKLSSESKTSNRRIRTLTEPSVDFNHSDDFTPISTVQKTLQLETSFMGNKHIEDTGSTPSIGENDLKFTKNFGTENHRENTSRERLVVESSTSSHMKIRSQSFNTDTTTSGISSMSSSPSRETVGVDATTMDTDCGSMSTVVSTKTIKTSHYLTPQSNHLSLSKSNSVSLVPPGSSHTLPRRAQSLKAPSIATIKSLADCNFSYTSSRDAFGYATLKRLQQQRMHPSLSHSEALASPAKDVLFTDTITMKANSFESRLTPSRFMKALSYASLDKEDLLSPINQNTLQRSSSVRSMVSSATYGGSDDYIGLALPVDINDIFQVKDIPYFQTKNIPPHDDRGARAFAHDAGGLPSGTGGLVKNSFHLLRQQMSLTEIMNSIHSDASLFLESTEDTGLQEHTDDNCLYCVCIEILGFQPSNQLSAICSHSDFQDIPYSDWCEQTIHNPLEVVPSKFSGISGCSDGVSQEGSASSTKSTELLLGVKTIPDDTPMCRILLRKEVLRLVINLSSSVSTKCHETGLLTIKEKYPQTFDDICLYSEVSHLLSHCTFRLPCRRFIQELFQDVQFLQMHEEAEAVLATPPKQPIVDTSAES
Sequence of Tyrosine-protein kinase ABL1 (Homo sapiens) (P00519 whole entry): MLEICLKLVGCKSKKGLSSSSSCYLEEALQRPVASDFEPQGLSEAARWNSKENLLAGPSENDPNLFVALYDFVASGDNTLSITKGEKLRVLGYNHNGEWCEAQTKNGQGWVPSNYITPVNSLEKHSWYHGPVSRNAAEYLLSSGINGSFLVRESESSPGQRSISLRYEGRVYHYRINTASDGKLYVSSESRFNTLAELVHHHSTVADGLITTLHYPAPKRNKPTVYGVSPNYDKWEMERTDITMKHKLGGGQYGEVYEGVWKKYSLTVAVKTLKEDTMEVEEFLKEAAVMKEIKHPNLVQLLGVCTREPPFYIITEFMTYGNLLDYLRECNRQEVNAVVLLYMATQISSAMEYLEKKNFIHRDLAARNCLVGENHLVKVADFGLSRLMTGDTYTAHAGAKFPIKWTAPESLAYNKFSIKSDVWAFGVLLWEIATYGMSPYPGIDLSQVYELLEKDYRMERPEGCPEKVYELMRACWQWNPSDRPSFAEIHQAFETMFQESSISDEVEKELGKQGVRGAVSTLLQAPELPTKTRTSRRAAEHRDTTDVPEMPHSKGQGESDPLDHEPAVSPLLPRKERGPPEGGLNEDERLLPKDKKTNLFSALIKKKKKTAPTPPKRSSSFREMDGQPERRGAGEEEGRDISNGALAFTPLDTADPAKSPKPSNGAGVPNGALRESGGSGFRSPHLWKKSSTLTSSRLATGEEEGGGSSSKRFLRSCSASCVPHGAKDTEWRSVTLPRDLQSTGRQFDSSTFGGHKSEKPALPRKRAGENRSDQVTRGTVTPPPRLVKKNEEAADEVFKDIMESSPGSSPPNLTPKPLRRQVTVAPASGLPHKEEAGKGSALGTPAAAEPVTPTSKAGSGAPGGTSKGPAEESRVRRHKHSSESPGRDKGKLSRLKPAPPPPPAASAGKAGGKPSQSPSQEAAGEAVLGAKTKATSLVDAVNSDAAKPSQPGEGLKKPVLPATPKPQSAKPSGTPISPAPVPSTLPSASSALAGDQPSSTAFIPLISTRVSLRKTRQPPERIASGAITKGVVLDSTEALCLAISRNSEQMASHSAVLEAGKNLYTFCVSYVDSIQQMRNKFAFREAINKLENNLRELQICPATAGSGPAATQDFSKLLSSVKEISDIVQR
Sequence of Tyrosine-protein kinase JAK3 (Homo sapiens) (P52333 whole entry): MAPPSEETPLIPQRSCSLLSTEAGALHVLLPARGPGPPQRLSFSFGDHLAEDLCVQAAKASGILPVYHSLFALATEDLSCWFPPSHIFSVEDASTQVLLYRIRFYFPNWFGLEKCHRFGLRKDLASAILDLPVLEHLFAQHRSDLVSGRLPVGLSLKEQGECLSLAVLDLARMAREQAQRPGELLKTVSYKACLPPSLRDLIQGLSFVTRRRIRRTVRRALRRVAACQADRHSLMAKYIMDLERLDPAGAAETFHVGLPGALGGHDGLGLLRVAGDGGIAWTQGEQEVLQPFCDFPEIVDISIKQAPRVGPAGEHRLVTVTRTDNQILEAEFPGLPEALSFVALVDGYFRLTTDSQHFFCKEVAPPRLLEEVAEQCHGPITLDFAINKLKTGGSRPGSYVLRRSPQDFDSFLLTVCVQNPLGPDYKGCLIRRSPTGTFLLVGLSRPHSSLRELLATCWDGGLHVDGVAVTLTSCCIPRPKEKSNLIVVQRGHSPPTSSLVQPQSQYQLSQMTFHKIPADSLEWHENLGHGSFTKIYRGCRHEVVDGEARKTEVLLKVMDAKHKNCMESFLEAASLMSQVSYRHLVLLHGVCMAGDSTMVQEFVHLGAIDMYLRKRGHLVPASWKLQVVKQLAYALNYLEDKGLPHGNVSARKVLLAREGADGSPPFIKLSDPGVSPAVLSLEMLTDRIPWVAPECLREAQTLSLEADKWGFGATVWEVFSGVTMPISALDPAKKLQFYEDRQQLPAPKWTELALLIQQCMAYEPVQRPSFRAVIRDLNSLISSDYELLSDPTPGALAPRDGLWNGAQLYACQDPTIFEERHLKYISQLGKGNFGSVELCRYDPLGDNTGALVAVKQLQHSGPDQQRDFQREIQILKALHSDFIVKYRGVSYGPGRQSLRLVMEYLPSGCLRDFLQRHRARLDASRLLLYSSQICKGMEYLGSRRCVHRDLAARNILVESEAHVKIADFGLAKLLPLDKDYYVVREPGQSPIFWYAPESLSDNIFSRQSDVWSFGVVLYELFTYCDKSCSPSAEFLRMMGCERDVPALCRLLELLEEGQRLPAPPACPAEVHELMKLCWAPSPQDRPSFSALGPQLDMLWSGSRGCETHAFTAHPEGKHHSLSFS
Sequence of Cyclin-dependent kinase 1/cyclin B1 (Homo sapiens) (P06493 whole entry, looked up): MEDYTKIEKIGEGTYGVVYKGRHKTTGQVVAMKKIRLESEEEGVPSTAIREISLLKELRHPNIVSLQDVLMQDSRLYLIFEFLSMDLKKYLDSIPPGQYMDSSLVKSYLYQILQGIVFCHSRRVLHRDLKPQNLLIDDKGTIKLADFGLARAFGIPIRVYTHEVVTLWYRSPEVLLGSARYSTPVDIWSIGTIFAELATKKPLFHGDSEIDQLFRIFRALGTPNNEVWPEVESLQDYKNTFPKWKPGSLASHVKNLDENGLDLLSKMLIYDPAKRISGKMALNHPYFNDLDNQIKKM
Sequence of Cyclin-dependent kinase 1/cyclin B1 (Homo sapiens) (P14635 whole entry, looked up): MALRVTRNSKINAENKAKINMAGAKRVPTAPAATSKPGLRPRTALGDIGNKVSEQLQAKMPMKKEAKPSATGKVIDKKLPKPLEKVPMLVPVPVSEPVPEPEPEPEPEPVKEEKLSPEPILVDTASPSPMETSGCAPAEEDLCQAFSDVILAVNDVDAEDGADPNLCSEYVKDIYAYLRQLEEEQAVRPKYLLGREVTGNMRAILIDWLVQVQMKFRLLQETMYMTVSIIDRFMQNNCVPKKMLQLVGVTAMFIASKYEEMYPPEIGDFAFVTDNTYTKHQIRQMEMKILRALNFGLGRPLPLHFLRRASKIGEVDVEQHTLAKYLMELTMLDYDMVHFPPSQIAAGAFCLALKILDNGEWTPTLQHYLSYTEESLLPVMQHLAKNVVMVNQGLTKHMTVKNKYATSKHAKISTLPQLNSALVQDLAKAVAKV

For `CNC(=O)CCc1cc(-c2ccc(-c3ccc(C(F)(F)F)cc3)cc2)n(-c2ccc(N3CCNCC3)cc2)n1`, in data set [1], the “inhibition (INH)” value was “Not Active”. The Activity in data set [2] is 14.9%; in [5], “Dose-dependent effect”; in data set [7], “Dose-dependent effect”; in data set [9], 73%; in [10], 73%; in data set [12], “Dose-dependent effect”. Besides, the figures for the Activity in data set [14], in data set [15] and in data set [16] were 65%, “Dose-dependent effect” and 128%, respectively. In addition, the inhibition result in [3], in data set [8], in [11] and in data set [13] was “inactive” in each case. For the same compound, the inhibition result in data set [4] and in data set [17] was “Active” each time. For the same compound, the IC50 in data set [6] amounted to 1000 nM.

(Values after ChEMBL document CHEMBL1828498, “Identification and characterization of a novel integrin-linked kinase inhibitor” (J Med Chem, 2011).)
